Active and inactive are the calls of the source. The calls are words filed in the database; no cut-off is given here. Square brackets hold non-standard residues; d marks the D form. Peptide text beside a SMILES is read from it. Orn = NCCC[C@H](N)C(=O)O
Columns and labels:
Jurkat [1] = experiment: Activity on rosetting of jurkat T-cells with SRBC at the concentration of 10e-11 M; Not significant; format: functional, cell-based; details: Homo sapiens, at 10 pM
Method in brief: (§1)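 Jurkat T lymphoma cells kept in RPMI 1640 with 10% heat-inactivated FCS, washed three times before use; SRBC washed three times. Jurkat cells (2 × 10^6 cells/mL, 2.10⁵ cells) preincubated with peptide in RPMI for 10 min at 4 °C. SRBC (2 × 10^8 cells/mL) added, centrifuged 5 min at 200g, held overnight at 4 °C. Rosettes (three erythrocytes per lymphocyte) counted blind by hemocytometer; three experiments in quadruplicate; % inhibition.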

Jurkat [2] = experiment: (§2) Activity on rosetting of jurkat T-cells with SRBC at the concentration of 10e-8 M; format: functional, Homo sapiens
Jurkat [3] = experiment: (§3) Activity on rosetting of jurkat T-cells with SRBC at the concentration of 10e-5 M; format: functional, Homo sapiens
Jurkat [4] = experiment: (§4) Activity on rosetting of jurkat T-cells with SRBC at the concentration of 10e-7 M; format: functional, Homo sapiens
Jurkat [5] = experiment: Activity on rosetting of jurkat T-cells with SRBC at the concentration of 10e-7 M; Not significant; format: functional, cell-based; details: Homo sapiens, at 0.1 µM; method in brief: as §1
Jurkat [6] = experiment: Activity on rosetting of jurkat T-cells with SRBC at the concentration of 10e-8 M; Not significant; format: functional, cell-based; details: Homo sapiens, at 0.01 µM; method in brief: as §1
Jurkat [7] = experiment: Activity on rosetting of jurkat T-cells with SRBC at the concentration of 10e-10 M; Not significant; format: functional, cell-based; details: Homo sapiens, at 0.0001 µM; method in brief: as §1
Jurkat [8] = experiment: (§5) Activity on rosetting of jurkat T-cells with SRBC at the concentration of 10e-6 M; format: functional; details: Homo sapiens
Jurkat [9] = experiment: Activity on rosetting of jurkat T-cells with SRBC at the concentration of 0 M; format: functional, Homo sapiens
Jurkat [10] = experiment: (§6) Activity on rosetting of jurkat T-cells with SRBC at the concentration of 10e-9 M; format: functional, Homo sapiens
Jurkat [11] = experiment: (§7) Activity on rosetting of jurkat T-cells with SRBC at the concentration of 10e-11 M; format: functional, Homo sapiens
Jurkat [12] = experiment: (§8) Activity on rosetting of jurkat T-cells with SRBC at the concentration of 10e-4 M; format: functional; details: Homo sapiens
Jurkat [13] = experiment: Activity on rosetting of jurkat T-cells with SRBC at the concentration of 10e-9 M; Not significant; format: functional, cell-based; details: Homo sapiens, at 0.001 µM; method in brief: as §1
Jurkat [14] = experiment: as §5; format: functional, Homo sapiens
Jurkat [15] = experiment: as §3; format: functional; details: Homo sapiens
Jurkat [16] = experiment: (§9) Activity on rosetting of jurkat T-cells with SRBC at the concentration of 10e-10 M; format: functional, Homo sapiens
Jurkat [17] = experiment: as §8; format: functional, Homo sapiens
Jurkat [18] = experiment: Activity on rosetting of jurkat T-cells with SRBC at the concentration of 10e-6 M; Not significant; format: functional, cell-based; details: Homo sapiens
Jurkat [19] = experiment: Activity on rosetting of jurkat T-cells with SRBC at the concentration of 10e-5 M; Not significant; format: functional, cell-based; details: Homo sapiens
Jurkat [20] = experiment: Activity on rosetting of jurkat T-cells with SRBC at the concentration of 10e-4 M; Not significant; format: functional, cell-based; details: Homo sapiens
Jurkat [21] = experiment: as §2; format: functional; details: Homo sapiens
Jurkat [22] = experiment: (§10) Activity on rosetting of jurkat T-cells with SRBC at the concentration of 10e-3 M; format: functional, Homo sapiens
Jurkat [23] = experiment: as §10; format: functional; details: Homo sapiens
Jurkat [24] = experiment: as §6; format: functional; details: Homo sapiens
Jurkat [25] = experiment: as §4; format: functional; details: Homo sapiens
Jurkat [26] = experiment: Activity on rosetting of jurkat T-cells with SRBC at the concentration of 10e-14 M; Not significant; format: functional, cell-based; details: Homo sapiens
Jurkat [27] = experiment: Activity on rosetting of jurkat T-cells with SRBC at the concentration of 10e-15 M; Not significant; format: functional, cell-based; details: Homo sapiens
Jurkat [28] = experiment: Activity on rosetting of jurkat T-cells with SRBC at the concentration of 10e-12 M; format: functional, Homo sapiens
Jurkat [29] = experiment: as §9; format: functional; details: Homo sapiens
Jurkat [30] = experiment: Activity on rosetting of jurkat T-cells with SRBC at the concentration of 10e-15 M; format: functional, Homo sapiens
Jurkat [31] = experiment: Activity on rosetting of jurkat T-cells with SRBC at the concentration of 10e-14 M; format: functional, Homo sapiens
Jurkat [32] = experiment: Activity on rosetting of jurkat T-cells with SRBC at the concentration of 10e-12 M; Not significant; format: functional, cell-based; details: Homo sapiens
Jurkat [33] = experiment: Activity on rosetting of jurkat T-cells with SRBC at the concentration of 10e-13 M; format: functional, Homo sapiens
Jurkat [34] = experiment: as §7; format: functional; details: Homo sapiens
Jurkat [35] = experiment: Activity on rosetting of jurkat T-cells with SRBC at the concentration of 10e-13 M; Not significant; format: functional, cell-based; details: Homo sapiens

| Structure (SMILES) | inhibition (Jurkat [1]) | No. of rosettes/100 Jurkat T cells (Jurkat [2]) | No. of rosettes/100 Jurkat T cells (Jurkat [3]) | No. of rosettes/100 Jurkat T cells (Jurkat [4]) | inhibition (Jurkat [5]) | inhibition (Jurkat [6]) | inhibition (Jurkat [7]) | inhibition at 1 µM (Jurkat [8]) [%] | No. of rosettes/100 Jurkat T cells (Jurkat [9]) | No. of rosettes/100 Jurkat T cells (Jurkat [10]) | No. of rosettes/100 Jurkat T cells (Jurkat [11]) | inhibition at 100 µM (Jurkat [12]) [%] | inhibition (Jurkat [13]) | No. of rosettes/100 Jurkat T cells (Jurkat [14]) | inhibition at 10 µM (Jurkat [15]) [%] | No. of rosettes/100 Jurkat T cells (Jurkat [16]) | No. of rosettes/100 Jurkat T cells (Jurkat [17]) | inhibition at 0.01 µM (Jurkat [21]) [%] | inhibition at 0.1 µM (Jurkat [25]) [%] | further results |
| --- | --- | --- | --- | --- | --- | --- | --- | --- | --- | --- | --- | --- | --- | --- | --- | --- | --- | --- | --- | --- |
| CC(=O)N[C@@H](CO)C(=O)N[C@@H](CC(=O)O)C(=O)O (Ac-Ser-Asp-OH) | inactive | 54 | 39 | 52 | inactive | inactive | inactive | 18 | 56 | 51 | 58 | 30 | inactive | 46 | 30 | 57 | 39 |  |  |  |
| CC(=O)N[C@@H](CO)C(=O)N[C@@H](CC(=O)O)C(=O)N[C@@H](CCCCN)C(=O)N1CCC[C@H]1C(=O)O (stereo in doubt; form 2) [GORALATIDE] |  | 83 | 78 | 83 |  |  |  |  | 82 |  |  |  |  | 76 |  | 83 | 80 |  |  |  |
| CC(=O)N[C@@H](CO)C(=O)N[C@@H](CC(=O)O)C(=O)N[C@@H](CCCN)C(=O)N1CCC[C@H]1C(=O)O (Ac-SD[Orn]P-OH) |  |  | 52 |  |  |  |  |  | 58 |  |  |  |  | 52 |  |  | 54 |  |  | inhibition (Jurkat [18]): inactive; inhibition (Jurkat [19]): inactive; inhibition (Jurkat [20]): inactive |
| CC(=O)N[C@@H](CO)C(=O)N[C@@H](CC(=O)O)C(=O)N[C@@H](CCCCN)C(=O)N1CCC[C@H]1C(=O)O (stereo in doubt; form 1) [GORALATIDE] |  | 41 | 32 | 40 |  |  |  | 40 | 62 | 48 | 58 | 48 |  | 37 | 48 | 63 | 33 | 34 | 35 | No. of rosettes/100 Jurkat T cells (Jurkat [22]): 32; inhibition at 1000 µM (Jurkat [23]): 48%; inhibition at 0.001 µM (Jurkat [24]): 21% |
| CC(=O)N[C@@H](CO)C(=O)N[C@@H](CCC(=O)O)C(=O)N[C@@H](CCCCN)C(=O)N1CCC[C@H]1C(=O)O (Ac-SEKP-OH) | inactive | 42 | 29 | 41 | inactive | inactive | inactive | 25 | 47 | 43 | 45 |  | inactive | 35 | 37 | 46 |  |  |  |  |
| NCCCC[C@H](NC(=O)[C@H](CC(=O)O)NC(=O)[C@@H](N)CO)C(=O)N1CCC[C@H]1C(=O)O (H-SDKP-OH) |  | 56 | 49 | 54 |  |  |  | 20 | 63 |  | 55 | 25 |  | 50 | 22 | 55 | 47 | 11 | 14 | inhibition (Jurkat [26]): inactive; inhibition (Jurkat [27]): inactive; No. of rosettes/100 Jurkat T cells (Jurkat [28]): 59; inhibition at 0.0001 µM (Jurkat [29]): 13%; No. of rosettes/100 Jurkat T cells (Jurkat [30]): 60; No. of rosettes/100 Jurkat T cells (Jurkat [31]): 61; inhibition (Jurkat [32]): inactive; No. of rosettes/100 Jurkat T cells (Jurkat [33]): 58; inhibition at 10 pM (Jurkat [34]): 13%; inhibition (Jurkat [35]): inactive |
